Activity, MIC and fold change (FC) data for seven molecules are collected here from ChEMBL document CHEMBL1157254, “Metabolites of the "smoke tree", Dalea spinosa, potentiate antibiotic activity against multidrug-resistant Staphylococcus aureus” (2006).

Active and inactive are the calls of the source.

Broadly, the MIC is the smallest concentration in the dilution series that meets the test's criterion for growth inhibition.

For assay [1], the target named is T1, Quinolone resistance protein NorA (Staphylococcus aureus) (UniProt P0A0J7).
T1 sequence (whole entry): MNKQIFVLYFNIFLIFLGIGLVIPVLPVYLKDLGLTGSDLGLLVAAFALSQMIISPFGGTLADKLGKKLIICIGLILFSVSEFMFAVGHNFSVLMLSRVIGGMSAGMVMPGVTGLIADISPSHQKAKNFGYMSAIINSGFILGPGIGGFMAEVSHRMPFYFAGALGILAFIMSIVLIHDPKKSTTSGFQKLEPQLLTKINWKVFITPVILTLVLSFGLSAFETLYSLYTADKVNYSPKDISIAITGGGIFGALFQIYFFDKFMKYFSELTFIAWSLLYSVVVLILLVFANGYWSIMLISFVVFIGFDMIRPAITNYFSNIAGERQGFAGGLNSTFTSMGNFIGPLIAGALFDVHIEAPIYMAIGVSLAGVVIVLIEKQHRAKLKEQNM
Nature of the assay: Inhibition of NorA efflux pump in Staphylococcus aureus K2361 mutant overexpressing NorA assessed as potentiation of berberine-induced antimicrobial activity at 48 uM by twofold serial dilution method. The procedure, abridged:
(§1)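 Checkerboard assay in 96-well plates. Berberine is diluted 2-fold from 30 to 0.5 µg/mL (89-1.5 µM) across rows, and plant compound from 15 to 0.015 µg/mL across columns, with single-agent dilution series on each plate. Inoculum 5 × 10⁶ CFU/mL, 24 h at 37 °C, growth read at A600. Result is the fold reduction in berberine MIC.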

Assay [2] has as its system Candida albicans. As to the kind of experiment: Antimicrobial activity against Candida albicans F5 by twofold serial dilution method. Type of assay: functional.
In assay [3] the test system is Staphylococcus aureus. As to the kind of experiment: Antimicrobial activity against wild-type Staphylococcus aureus 8325-4 by twofold serial dilution method. Type of assay: functional.
In assay [4] the test system is Pseudomonas aeruginosa. As to the kind of experiment: Antimicrobial activity against Pseudomonas aeruginosa PA14 by twofold serial dilution method. In kind it is functional.
Assay [5] deals with Saccharomyces cerevisiae. Nature of the assay: Antimicrobial activity against Saccharomyces cerevisiae BY4742 by twofold serial dilution method. Type of assay: functional.
The subject of assay [6] is Escherichia coli. As to the kind of experiment: Antimicrobial activity against wild-type Escherichia coli K12 by twofold serial dilution method. In kind it is functional.
Assay [7] relates to Enterococcus faecalis. As to the kind of experiment: Antimicrobial activity against Enterococcus faecalis V583 by twofold serial dilution method. In kind it is functional.
Assay [8] has as its system Staphylococcus aureus. As to the kind of experiment: Inhibition of MDR protein in wild-type Staphylococcus aureus 8325-4 assessed as potentiation of antimicrobial activity of berberine after 18 hrs by twofold serial dilution method.
Assay [9] addresses T1, Quinolone resistance protein NorA (Staphylococcus aureus). As to the kind of experiment: Inhibition of NorA efflux pump in wild-type Staphylococcus aureus 8325-4 assessed as fold reduction of berberine MIC at 48 uM by twofold serial dilution method. The procedure, abridged: as §1
The target is the same in assay [10]. As to the kind of experiment: Inhibition of NorA efflux pump in Staphylococcus aureus K1758 mutant assessed as fold reduction of berberine MIC at 48 uM by twofold serial dilution method. The procedure, abridged:
as §1

For assay [11] the target is unchanged. Nature of the assay: Inhibition of NorA efflux pump in Staphylococcus aureus K2361 mutant overexpressing NorA assessed as potentiation of berberine-induced antimicrobial activity at 56 uM by twofold serial dilution method. A digest of the protocol: as §1
The target is the same in assay [12]. Nature of the assay: Inhibition of NorA efflux pump in Staphylococcus aureus K1758 mutant assessed as fold reduction of berberine MIC at 56 uM by twofold serial dilution method. The procedure, abridged:
as §1

The target is the same in assay [13]. As to the kind of experiment: Inhibition of NorA efflux pump in wild-type Staphylococcus aureus 8325-4 assessed as fold reduction of berberine MIC at 56 uM by twofold serial dilution method. The procedure, abridged: as §1
The target is the same in assay [14]. As to the kind of experiment: Inhibition of NorA efflux pump in wild-type Staphylococcus aureus 8325-4 assessed as fold reduction of berberine MIC at 42 uM by twofold serial dilution method. A digest of the protocol: as §1
The target is the same in assay [15]. As to the kind of experiment: Inhibition of NorA efflux pump in Staphylococcus aureus K2361 mutant overexpressing NorA assessed as potentiation of berberine-induced antimicrobial activity at 42 uM by twofold serial dilution method. The procedure, abridged: as §1
Assay [16] relates to Staphylococcus aureus. As to the kind of experiment: Antimicrobial activity against Staphylococcus aureus K2361 mutant overexpressing NorA. In kind it is functional.
Assay [17] concerns Staphylococcus aureus. Nature of the assay: Antimicrobial activity against NorA knockout Staphylococcus aureus K1758 mutant. Type of assay: functional.
The subject of assay [18] is Staphylococcus aureus. As to the kind of experiment: Antimicrobial activity against wild-type Staphylococcus aureus 8325-4. In kind it is functional. A digest of the protocol:
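Wild-type S. aureus 8325-4 grown in Mueller-Hinton broth and inoculated at 10⁵ cells/mL. Test compound serially diluted 2-fold from 50 µg/mL ([…]). Incubated 18 h at 37 °C. Growth read as absorbance at 600 nm. Triplicate, following NCCLS recommendations.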

`COc1ccc(-c2coc3cc(O)c(OC)cc3c2=O)c(O)c1`: in assay [1], the outcome was inactive. For the same molecule, the MIC in assay [2], in assay [3], in [4], in [5], in [6] and in assay [7] was over 140 µM throughout. In addition, the result in assay [8] was Active.

With `COc1ccc2c(C=O)c(-c3ccc(O)cc3OC)oc2c1` [SPINOSAN B], the minimum inhibitory concentration (MIC) in assay [2], in assay [3], in [4], in [5], in assay [6] and in assay [7] was over 140 µM each time. Moreover, the result in assay [8] was inactive.

As for `COc1cc(O)ccc1-c1oc2cc3c(cc2c1C=O)OCO3` [SPINOSAN A], the result in [1] was inactive. The fold change (FC) was found to be 8 in assay [9] and 15 in [10]. Besides, the MIC in assay [2], in [3], in assay [4], in [5], in assay [6] and in assay [7] was over 140 µM throughout. Besides, the result in assay [8] was Active.

For the molecule `COc1ccc2c(c1)O[C@@H]1c3ccc(OC)c(O)c3OC[C@H]21`, the minimal inhibitory concentration (MIC) in assay [2], in assay [3], in [4], in [5], in assay [6] and in assay [7] was over 140 µM each time. For the same molecule, the outcome in assay [8] was inactive.

In the case of `COc1ccc2c(c1)O[C@@H]1c3ccc(O)cc3OC[C@H]21`, the MIC in assay [2], in [3], in assay [4], in assay [5], in assay [6] and in assay [7] was over 140 µM in each case. Besides, the outcome in assay [11] was inactive. In addition, the fold change (FC) in assay [12] and in [13] was 4 in each case. In assay [8], the outcome was Active.

On to `COc1cc(OC(C)=O)ccc1-c1oc2cc3c(cc2c1C=O)OCO3` [SPINOSAN A ACETATE], for which the minimum inhibitory concentration (MIC) in assay [2], in assay [3], in assay [4], in [5], in [6] and in [7] was over 140 µM in each case. In addition, the fold change (FC) in assay [14] came to 62. Moreover, the outcome in assay [8] and in assay [15] was Active.

Take `COc1ccc2cc3[n+](cc2c1OC)CCc1cc2c(cc1-3)OCO2` [BERBERINE CHLORIDE]: the results for the minimal inhibitory concentration (MIC) in assay [16], in assay [17] and in assay [18] were over 1490 µM, 89 µM and 372 µM, respectively.
